Measurements as given in publication PMC3880594 (Journal of medicinal chemistry, 2013).

How the values were obtained:
[1] = test system: MDA-MB-231, a TNBC cell line; settings: same dose range effective for MCF-7 cells; ref 9a; cited from earlier work
[2] = test system: Bcl-2, Bax, NF-κB (p65), PARP, caspase-3 in MDA-MB-231 cells; assay: Western blot of apoptosis related proteins; assay type: cell-based, human; settings: 48 h; 10 and 19 at 2.5-10 μM, 1 at 10-30 μM
Summary of the method: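 MDA-MB-231 cells exposed to test compound or DMSO for 48 h, then lysed; protein measured by Bradford against BSA. 30 μg per lane resolved by SDS-PAGE and blotted to PVDF, blocked in 5% non-fat milk. Primary antibodies overnight: Bcl-2 1:200, Bax 1:1000, PARP 1:10000, NF-κB 1:2000, caspase-3 1:1000, β-actin 1:20000. Secondary antibody applied, then ECL detection.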

[3] = test system: MCF-7/ADR cells (adriamycin-resistant MCF-7 clone); assay: Growth inhibition of drug-resistant breast cancer cells; assay type: cell-based, human; settings: concentrations from 1 μM to 10 μM, 48 h
MDA-MB-231 cells [4] = assay: Cell apoptosis assay; assay type: cell-based, human; settings: MDA-MB-231 cells, 1.0, 5.0, 10 μM, 24 h
MDA-MB-231 cells [5] = assay: Colony formation assay; assay type: cell-based, human; settings: 0.625-10 μM, two weeks
Summary of the method: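 MDA-MB-231 cells seeded at 800 cells/well in regular medium; after 24 h, test compound (0.625, 1.25, 2.5, 5 or 10 μM) or DMSO vehicle added. Drug-containing medium renewed every 72 h for two weeks. Wells stained with 0.01% crystal violet for 10 min, PBS-washed and dried, then whole-well density quantified digitally. Triplicate; one-way ANOVA, SD shown.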

[6] = test system: MCF-7 (ER-positive) breast cancer cells; assay: MTT antiproliferation assay, MCF-7; assay type: cell-based, human; settings: MCF-7 and MDA-MB-231 cells
Summary of the method: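 Human breast cancer lines MCF-7 (ER-positive) and MDA-MB-231 (triple-negative) were used, with oridonin tested alongside. MTT antiproliferation read-out: after the MTT step, solution replaced by DMSO, OD at 550 nm after 10 min. Each concentration in quadruplicate wells. IC50 by curve fitting. Mean ± SE of three independent experiments.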

[7] = test system: MDA-MB-231 xenograft tumors; assay: MDA-MB-231 xenograft tumor model; assay type: in vivo; settings: 5 mg/kg i.p., nude mice
[8] = test system: HMEC (human normal mammary epithelial cells); assay: Growth inhibition of normal human mammary epithelial cells; assay type: cell-based; settings: 10 μM, 24 h; p < 0.05

SMILES: C=C1C(=O)[C@]23[C@H](O)[C@H]1CC[C@H]2[C@@]12CO[C@]3(O)[C@@H](O)[C@@H]1C(C)(C)CC[C@@H]2O [Compound 1, Oridonin, reference compound]
- growth of MDA-MB-231 [1]: failed to reduce the growth
- Bax protein level [2]: up-regulation
- Bcl-2 protein level [2]: down-regulation
- NF-κB (p65) protein expression [2]: down-regulation
- PARP cleavage (116 kDa to 25 kDa) [2]: up-regulation of Bax and cleaved PARP
- caspase-3 activation [2]: did not activate caspase-3 cleavage
- growth inhibitory activity on MCF-7/ADR cells [3]: no growth inhibitory activity

SMILES: C=C1C(=O)[C@@]23[C@@H]4OC(C)(C)O[C@]25OC[C@]2(C(=O)C(C=O)=CC(C)(C)[C@H]2[C@@H]5O)[C@@H]3CC[C@@H]14 [Compound 10, (3S,3aR,3a^1R,6aR,7S,7aR,11aS,11bS)-7-hydroxy-5,5,8,8-tetramethyl-15-methylene-11,14-dioxo-2,3,3a,7,7a,8,11,11b-octahydro-1H-6a,11a-(epoxymethano)-3,3a^1-ethanophenanthro[1,10-de][1,3]dioxine-10-carbaldehyde]
- induction of apoptosis (MDA-MB-231 cells [4]): significant effects to induce apoptosis of MDA-MB-231 cells in a dose-dependent manner
- Bax protein level [2]: up-regulation
- Bcl-2 protein level [2]: down-regulation
- NF-κB (p65) protein expression [2]: significant decrease
- PARP cleavage (116 kDa to 25 kDa) [2]: triggered PARP cleavage
- caspase-3 activation [2]: activated caspase-3 in a dose-dependent manner
- inhibition of colony formation (MDA-MB-231 cells [5]): inhibit the colony formation

SMILES: C=C1C(=O)[C@@]23C(=O)[C@@H](O)[C@@H]4C(C)(C)[C@@H]5OC[C@]4(C(=O)/C5=C/OC)[C@@H]2CC[C@@H]1[C@H]3O [Compound 13, (3S,4aR,5S,6aR,9S,11aS,11bS,14R,E)-5,14-dihydroxy-2-(methoxymethylene)-4,4-dimethyl-8-methyleneoctahydro-1H-3,11b-(epoxymethano)-6a,9-methanocyclohepta[a]naphthalene-1,6,7(2H,8H)-trione]
- antiproliferative activities (in words) [6]: no obvious antiproliferative activities

SMILES: C=C1C(=O)[C@@]23C(=O)[C@@H](O)[C@@H]4C(C)(C)[C@@H]5OC[C@]4(C(=O)/C5=C\O)[C@@H]2CC[C@@H]1[C@H]3O [Compound 14, (3S,4aR,5S,6aR,9S,11aS,11bS,14R,Z)-5,14-dihydroxy-2-(hydroxymethylene)-4,4-dimethyl-8-methyleneoctahydro-1H-3,11b-(epoxymethano)-6a,9-methanocyclohepta[a]naphthalene-1,6,7(2H,8H)-trione]
- antiproliferative activities (in words) [6]: no obvious antiproliferative activities

SMILES: C=C1C(=O)[C@@]23[C@@H]4OC(C)(C)O[C@]25OC[C@]2(C=CC(=O)C(C)(C)[C@H]2[C@@H]5O)[C@@H]3CC[C@@H]14 [Compound 19, (3S,3aR,3a^1R,6aR,7S,7aS,11aR,11bS)-7-hydroxy-5,5,8,8-tetramethyl-15-methylene-3,3a,7,7a,8,11b-hexahydro-1H-6a,11a-(epoxymethano)-3,3a^1-ethanophenanthro[1,10-de][1,3]dioxine-9,14(2H)-dione]
- induction of apoptosis (MDA-MB-231 cells [4]): significant effects to induce apoptosis of MDA-MB-231 cells in a dose-dependent manner
- Bax protein level [2]: up-regulation
- Bcl-2 protein level [2]: down-regulation
- NF-κB (p65) protein expression [2]: significant decrease
- PARP cleavage (116 kDa to 25 kDa) [2]: triggered PARP cleavage
- caspase-3 activation [2]: activated caspase-3 in a dose-dependent manner
- tolerability / body weight [7]: no significant loss of body weight
- inhibition of colony formation (MDA-MB-231 cells [5]): significantly blocked the colony formation of MDA-MB-231 cells at a submicromolar concentration
- toxicity to HMEC compared with oridonin [8]: lower toxicity at 10 μM than oridonin
